# Source: PubChem BioAssay
# Sampled rows, rich in hits. Any-hit rate of the full collection: about 1.7%.
# MT1-MMP act inh = blockers of MT1-MMP proenzyme processing, primary screen, HT1080 RFP-PRO-GFP cells, GFP/RFP fluorescence. Matrix metalloproteinase-14 (Homo sapiens), P50281. GFP/RFP ratio fluorescence, overnight; percent of plate control window, DMSO zero. GFP/RFP ratio change, % at 20 µM. 0.061% of 360,000 active;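 active = GFP/RFP ratio change of at least 30% with cell ATP level not reduced by more than half and red fluorescence within 50% of control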
#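 Compound: 20 µM single dose, 1% DMSO / System: HT1080 RFP-PRO-GFP cells / Controls: DMSO and RFP-L50D-GFP cell wells / Read-out basis: GFP/RFP fluorescence ratio / Schedule: overnight compound exposure at 37 °C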
# PABP1 MLLE inh = inhibitors of PABP1 MLLE–PAM2 peptide binding, primary screen, biochemical, fluorescence polarization, FITC-PAM2, GST-MLLE | AID 588489, 2011 | inhibition, % at 20 µM | Polyadenylate-binding protein 1 (Homo sapiens), P11940 | 0.36% of 360,000 active; in the data active = inhibition above about 35%, passing the limit was not always enough;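 also: plate controls were DMSO wells with GST-MLLE for no effect and wells lacking GST-MLLE protein for full effect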
# PABP FP inh = PABP poly(A) RNA binding inhibitors, primary screen, biochemical, fluorescence polarization, uHTS; Polyadenylate-binding protein 1 (Homo sapiens), P11940; inhibition, % at 35 µM; 1% of 290,000 active;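 also: calls also rest on retests at 20 µM and on dose response follow-up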
# SKN-1 inh = suppressors of acrylamide-induced Pgst-4::GFP reporter in worms, primary screen, SKN-1 inhibitor project, whole organism, uHTS, GFP/RFP fluorescence ratio, strain VP596; 0.49% of 360,000 active; inhibition, % at 21.8 µM; C. elegans VP596 Pgst-4::GFP/RFP ratio, 24 h;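 active = interference check ratio from 0.5 to 1.5 plus GFP to RFP signal ratio inhibition reaching or exceeding a fixed threshold, cut at about 30% in these data, passing the limit was not always enough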
# eIF4H FP inh = human eIF4H binding inhibitors, primary screen, translation initiation inhibitor project, biochemical, uHTS, fluorescence polarization. 0.94% of 290,000 active. AID 2012, 2009. eIF4H fluorescence polarization binding assay. Eukaryotic translation initiation factor 4H (Homo sapiens), Q15056. inhibition, % at 35 µM;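 also: calls also rest on retests at 20 µM and on dose response follow-up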
# The depositor's hits bear a star; i = inactive; ? = inconclusive; . = not tested or not shown; + = active, no number. Unless noted, no rule for the calls is given here.
SMILES,MT1-MMP act inh,PABP1 MLLE inh,PABP FP inh,SKN-1 inh,eIF4H FP inh
O=C(NNc1ncccc1Cl)c1c(Cl)cccc1Cl,-0.6,-2.0,22.4,-4.8,24.9
Nc1cccc2cc(S(=O)(=O)O)ccc12,3.7,26.8,.,51.0*,.
CNCc1ccccc1Sc1cc(O)ccc1O,-13.7,44.5*,-8.6,-12.4,47.6
CSCCC(NC(N)=O)C(=O)Nc1cccc(C#N)c1 (stereo not given),-7.3,-2.4,-12.5,1.2,52.7*
COC(=O)/C(=C\c1ccc([N+](=O)[O-])o1)NC(=O)c1ccccc1,-9.0,-6.4,120.4*,13.4,127.5
Cc1nn(C)c(C)c1N1C(=O)c2cccc3c(N)ccc(c23)C1=O,-318.1,i,117.7*,-80.2,128.6
CCCCC1NC(C(=O)O)CS1 (stereo not given),-5.3,38.1*,-0.7,1.3,-2.2
C(=C\c1ccccc1)/CSc1ccccn1,-0.6,-10.1,56.9*,29.2,+
Cc1c(Cl)cccc1NC(=O)Cn1nc(C)n2cccc2c1=O,0.6,4.6,7.9,-7.8,-9.9
C/C(=N\NC(=O)C(N)=O)c1cccc([N+](=O)[O-])c1,-0.6,-7.3,-8.9,11.8,43.4
COc1ccc(OC)c(NC(=O)C2CCN(C(=O)C3CC(=O)N(c4ccc(C)cc4)C3)CC2)c1 (stereo not given),1.6,-7.9,4.1,-0.5,-6.1
CC1CCN(C(=O)CSc2nnc(-c3ccc(S(=O)(=O)N4CCOCC4)cc3)n2C)CC1,4.5,-6.9,40.0*,1.3,53.0*
COc1cc(/C=C(\C#N)C(=O)Nc2ccccc2F)ccc1OCCN1CCOCC1,-5.6,-7.6,-10.6,9.3,4.5
CCn1c(/C=C/c2cc[n+](C)cc2)nc2ccccc21,-12.4,-10.7,99.5*,-11.5,45.8
O=C(Cn1cnc([N+](=O)[O-])c1)c1ccc(F)cc1,-0.6,-19.4,.,21.2,.
COc1ccc(C(=O)/C=C/Nc2ccccn2)c(OC)c1,1.7,-1.1,-1.3,-10.9,1.6
O=c1c2ccccc2nc2n1CCC2,2.2,8.0,-8.8,1.2,-12.2
CC1(OC(=O)C2CCCC2)C(=O)C=C2C=C(c3ccsc3)N(Cc3ccccc3)C=C2C1=O (stereo not given),4.0,9.0,22.0,23.8,32.6
CC1C/C(=C/c2cccs2)C(=O)/C(=C/c2cccs2)C1 (stereo not given),-8.2,-18.8,-1.0,18.1,73.7
Cc1ccc(-n2c(C)cc(C(=O)CSc3n[nH]c(N)n3)c2C)cc1,5.4,-20.5,-4.3,7.4,-3.0
CN(C)CCCN1C(=O)c2cccc3c(Br)ccc(c23)C1=O,-27.9,56.9*,5.3,-4.7,30.6
COc1c(C(=O)Nc2nccs2)ccc2ccccc12,0.6,-1.6,-5.9,55.2*,-5.8
COc1ccc(/C=N/n2c(=O)[nH]c3c([nH]c4ccc(Br)cc43)c2=O)cc1CN1CCOCC1,4.9,4.5,-16.8,37.5*,0.7
O=C(Nc1ccc(Cl)cc1)Nc1ccc(Br)cn1,-3.3,16.8,-10.5,37.1*,0.9
CCOc1ccccc1C(=O)NCC(=O)N1CCN(Cc2ccc3c(c2)OCO3)CC1,5.9,-6.5,.,5.4,.
SMILES,MT1-MMP act inh,PABP1 MLLE inh,PABP FP inh,SKN-1 inh,eIF4H FP inh
CCCC[n+]1c(C)sc2cc(OC)ccc21,-5.4,-33.9,58.4*,-2.8,-3.7
O=C(Nc1ccc(-c2nc3ccccc3[nH]2)cc1)C1CCCN(Cc2ccn[nH]2)C1 (stereo not given),3.5,-2.8,.,5.8,.
Fc1cc(Cl)cc2ccc(-c3ccccc3)nc12,4.0,-0.1,.,36.0*,.
CCOC(=O)c1c(NC(=O)C(Sc2ccccc2)c2ccccc2)sc(C(=O)N(C)C)c1C (stereo not given),-26.3,16.2,65.8*,1.3,active
O=C(NCc1cccs1)c1csc([C@@H]2O[C@H](CO)[C@H](O)[C@H](O)[C@H]2O)n1,-0.4,2.6,.,42.7*,.
CN1CCc2c(sc3c2C(=O)NC(c2ccccc2)N3)C1 (stereo not given),-12.2,-48.2,+,47.0*,63.3*
CC(C)c1ccccc1NC(=S)NN(Cc1ccccc1)c1ccccc1,-6.1,25.7,-6.2,22.9,0.2
Clc1ccc2oc(-c3cccnc3)nc2c1,-4.4,-11.1,8.2,49.6*,3.9
Cc1ccc(C(=O)NC(=S)NNC(=O)c2ccc([N+](=O)[O-])cc2)cc1,0.5,24.4,-6.0,0.4,9.2
COc1cc2cc(CN(Cc3nnnn3Cc3ccco3)C3CCCCC3)c(=O)[nH]c2cc1OC,-4.2,12.9,63.8*,23.4,61.3*
CC1CCN(c2ccc(NC(=S)NC(=O)c3ccc(-c4cccc([N+](=O)[O-])c4)o3)cc2)CC1,0.5,40.5*,12.0,18.7,11.2
O=C(NNC(=O)c1n[nH]c2ccccc12)c1ccccc1,-3.8,-1.6,.,23.4,.
CNC(=S)N/N=C/c1ccc(-c2ccc(Cl)c([N+](=O)[O-])c2)o1,5.7,22.1,-1.4,0.6,-4.0
C=CCn1c(NC(=O)c2ccc(Br)o2)c(S(=O)(=O)c2ccccc2)c2nc3ccccc3nc21,-29.6,-42.5,55.3*,0.0,?
CCCC(=O)Nc1cc(-c2nn(C)c(=O)c3ccccc23)ccc1N1CCOCC1,4.6,-3.6,0.8,-20.2,-0.1
O=C(CSc1nc(-c2ccco2)cc(C(F)(F)F)n1)NC1CCCCCCC1,-9.0,-6.1,.,36.7*,.
O=c1cc(CO)oc(C(Nc2ccccn2)c2ccc(F)cc2)c1O (stereo not given),-2.9,23.8,-4.3,3.3,-0.4
CC1CC(C)CN(C(=O)COC(=O)COc2ccc(C#N)cc2)C1 (stereo not given),4.4,-3.5,.,13.4,.
Cc1cc(C)nc(SCC(=O)NC2=NC(=O)C(C)S2)n1 (stereo not given),.,.,-5.4,.,0.7
CCCCCCc1cc2cc(-c3nnc(-c4ccccc4O)o3)c(=O)oc2cc1O,-475.3,i,?,57.2*,?
CCN(CC)C(=O)C1=C(C)N(Cc2ccc(OC)cc2)C(=O)C(CC(=O)NCCc2ccccn2)C1 (stereo not given),2.2,-1.4,.,10.4,.
CC(=Nc1ccc(O)cc1)c1sc2ccccc2c1O,-237.3,-31.6,13.8,-6.8,?
CCOc1ccc(-n2c(SC(C)C)nc3c(c2=O)SCC3)cc1,-5.1,8.4,+,-1.3,76.4
COc1ccccc1CNC(=O)COC(=O)C1CCN(S(=O)(=O)c2ccccc2)CC1,2.2,12.0,.,-3.5,.
CCC(c1nnnn1Cc1ccc(F)cc1)N(CCCO)Cc1cc2cc3c(cc2[nH]c1=O)OCO3 (stereo not given),-10.1,45.3*,6.8,6.2,9.7
